Screening data: PubChem, The Scripps Research Institute Molecular Screening Center
Shown are actives, neighbours in structure and some others; about 1.3% of the full set was active somewhere.
LYPLA1 inh: counter-screen for PME1 inhibitors: inhibitors of human LYPLA1; O75608; recombinant LYPLA1, FP-Rh probe fluorescence polarization; inhibition, % at 5.9 µM; 0.16% of 320,000 active; AID 2174;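 active = inhibition above the mean of all tested compounds plus 3 SD, set per campaign, cut at about 14% in these data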;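 also: inhibitors block serine hydrolase probe labeling of LYPLA1 so polarization falls; 0% = enzyme with DMSO and 100% = wells lacking LYPLA1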
Fam108B inh: blocks mouse Fam108B hydrolase in RBBP9 counter-screen; 0.33% of 300,000 active; recombinant Fam108B, FP-Rh probe fluorescence polarization; AID 1947; inhibition, % at 9.51 µM;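 active = inhibition above the screen mean inhibition plus 3 SD, computed separately per campaign, cut at about 18% in these data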;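 also: inhibitors lower polarization as less probe binds the enzyme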
RBBP9 inh: inhibitors of human serine hydrolase RBBP9; recombinant RBBP9, FP-Rh probe fluorescence polarization; inhibition, % at 7.94 µM; O75884; 0.2% of 220,000 active;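 active = inhibition above the campaign mean of all tested compounds plus 3 SD, cut at about 14% in these data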;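 also: plate controls were DMSO wells with RBBP9 for no effect and wells lacking RBBP9 protein for full effect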
Target sequence (O75884 whole entry, looked up): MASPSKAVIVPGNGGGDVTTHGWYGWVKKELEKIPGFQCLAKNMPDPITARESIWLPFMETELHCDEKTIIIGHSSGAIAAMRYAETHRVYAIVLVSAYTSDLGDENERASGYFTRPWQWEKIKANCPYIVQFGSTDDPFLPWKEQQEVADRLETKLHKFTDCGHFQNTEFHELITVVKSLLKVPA
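System: RBBP9 protein | Quantity: 2.5 µM RBBP9 dispensing solution, before mixing | Reagent: FP-Rh probe, 375 nM dispensing solution | Timing: Enzyme-compound preincubation 30 min, then probe labeling 45 min, 25 °C | Measured by: Fluorescence polarization | Read-out: % inhibition | Replication: One well per compound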
PAD4 inh: blocks human protein arginine deiminase 4; Q9UM07; recombinant PAD4, RCA probe fluorescence polarization; inhibition, % at 6.36 µM; 0.41% of 330,000 active; AID 485272;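 active = percent inhibition above a cutoff equal to the mean of all tested compounds plus 3 SD, cut at about 15% in these data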;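 also: 0% = PAD4 with RCA probe and DMSO and 100% = probe without PAD4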
LYPLA2 inh: counter-screen for PME1 inhibitors: inhibitors of human LYPLA2. O95372. recombinant LYPLA2, FP-Rh probe fluorescence polarization. 0.38% of 320,000 active. inhibition, % at 5.9 µM. AID 2177;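 active = inhibition above the screen-wide mean plus 3 SD, limit set per campaign, cut at about 26% in these data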;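 also: 0% = LYPLA2 with DMSO and 100% = wells lacking LYPLA2 enzyme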
PME-1 inh: PME-1 (human) inhibition; recombinant PME-1, FP-Rh probe fluorescence polarization; inhibition, % at 5.9 µM; 0.53% of 320,000 active; AID 2130;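 active = inhibition above the campaign mean of all compounds plus 3 SD, cut at about 26% in these data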;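 also: competitive labeling of PME-1 active site by serine hydrolase directed probe; 0% = PME-1 with DMSO and 100% = wells lacking PME-1 enzyme; inhibitors block probe labeling so polarization falls and inhibition rises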
Target sequence (Q9Y570 whole entry, looked up): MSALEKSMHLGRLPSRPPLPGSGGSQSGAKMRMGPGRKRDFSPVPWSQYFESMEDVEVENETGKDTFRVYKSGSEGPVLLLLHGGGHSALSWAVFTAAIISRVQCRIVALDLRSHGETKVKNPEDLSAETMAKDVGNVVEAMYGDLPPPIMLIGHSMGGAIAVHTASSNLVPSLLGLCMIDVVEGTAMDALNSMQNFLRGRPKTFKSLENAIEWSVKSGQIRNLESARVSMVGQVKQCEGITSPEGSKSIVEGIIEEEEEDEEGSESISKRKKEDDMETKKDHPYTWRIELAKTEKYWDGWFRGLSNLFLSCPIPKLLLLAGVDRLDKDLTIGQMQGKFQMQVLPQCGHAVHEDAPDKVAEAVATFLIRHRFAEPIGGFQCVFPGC
PAD4 confirm: confirmation of human PAD4 inhibitors; shares compounds with PAD4 inh; recombinant PAD4, RCA probe fluorescence polarization; inhibition, % at 6.36 µM; 28% of 1,200 active; AID 488796;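 active = mean inhibition across replicates above the hit cutoff set by the earlier primary screen, cut at about 15% in these data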;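 also: inhibitors block active-site labeling by the probe so polarization falls; 0% = PAD4 with probe and DMSO and 100% = probe without PAD4 enzyme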
Active calls of the source: *; x = no result shown.

SMILES	LYPLA1 inh	Fam108B inh	RBBP9 inh	PAD4 inh	LYPLA2 inh	PME-1 inh	PAD4 confirm
CC1CC(=O)Nc2ccccc2N1C(=O)COc1cc(Cl)ccc1Cl (stereo not drawn)	1.0	x	x	-0.8	2.0	1.9	x
CCOc1ccc(NC(=O)CCCOc2cc(=O)n(C)c3ccccc23)cc1	-4.3	2.0	-5.6	0.6	6.6	-1.3	x
CC(=O)N(c1ccc2oc(=O)sc2c1)S(=O)(=O)c1cccc2cccnc12	-0.3	1.7	x	33.1*	4.7	3.6	21.6*
Cc1ccccc1C(=O)N1CCN(c2ccc(NC(=S)NC(=O)c3ccco3)cc2)CC1	-3.1	3.1	x	2.5	7.6	-2.5	x
CCOC(=O)C1C(=O)CC(C)(O)C(C(=O)OCC)C1c1ccc([N+](=O)[O-])cc1 (stereo not drawn)	0.5	1.3	-3.4	0.7	-0.1	-2.3	x
CCCC(=O)Nc1ccc(Br)c(Cl)c1	2.2	7.8	-7.8	15.3*	-2.7	-0.2	11.1
CC(NC(=O)c1c(O)c2ccccc2[nH]c1=O)c1ccccc1 (stereo not drawn)	-0.3	-1.6	x	16.3*	-2.9	-8.1	4.7
O=C(O)c1ccccc1Sc1c([N+](=O)[O-])cc(C(F)(F)F)cc1[N+](=O)[O-]	2.0	4.9	-5.2	45.0*	1.1	-2.0	25.8*
Cc1[nH]n(-c2ccccc2)c(=O)c1C(=O)c1ccc([N+](=O)[O-])cc1	-1.5	-2.6	-1.5	-18.9	-3.4	-1.8	x
COc1ccccc1/C=C(\NC(=O)c1ccccc1)C(=O)NCc1ccco1	-0.9	-2.3	x	0.0	2.8	-3.7	x
CC(NCc1cccc(OCc2ccccc2)c1)C(O)c1ccccc1 (stereo not drawn)	1.7	-1.6	-10.3	-2.6	7.7	3.4	x
Cc1ccc(NC2=C/C(=N\S(=O)(=O)c3cccs3)c3ccccc3C2=O)c(C)c1	-0.2	18.8*	8.7	65.2*	13.7	5.9	56.2*
Cc1ccc(CNc2ccc(N3CCOCC3)cc2)cc1	2.7	2.0	x	-8.9	-4.9	-0.2	x
COc1ccc(S(=O)(=O)Nc2ccccc2C)cc1	-1.1	-0.6	-1.0	75.0*	-0.7	-14.3	2.9
COc1ccc(S(=O)(=O)N2CCC(CN3C(=O)c4cccc5cccc(c45)C3=O)CC2)cc1	-2.4	-9.4	-4.6	-2.9	4.6	10.0	x
COc1ccccc1Nc1cc2cc(Br)ccc2c(=O)[nH]1	-3.7	1.6	x	34.0*	-0.6	-5.7	5.1
C=CCN1CCN(C(=O)c2cc3c(s2)CCCC3)CC1	1.4	0.6	x	5.5	8.2	3.0	x
COc1ccccc1N1C(=O)CC(Nc2ccc(N3CCOCC3)cc2)C1=O (stereo not drawn)	2.2	-1.8	-3.9	24.0*	4.2	0.8	1.7
CN(C(=O)c1ccc(NC(=O)Cc2ccc(NC(=O)C3CCN(C(=O)C4CCCCC4)CC3)cc2)cc1)C1CC1	3.0	x	x	-1.1	7.8	0.9	x
CC1(C)Cc2ccccc2C(CSc2ccccc2C(=O)O)=N1	-3.7	2.5	-6.2	20.3*	0.1	-3.9	20.1*
Cc1ccc(NC(=O)CN2C(=O)S/C(=C\c3cc(Cl)c(OCC(=O)O)c(Cl)c3)C2=O)cc1	0.5	-1.0	x	2.6	5.7	-5.4	x
Cc1cccc(NC(=O)Cn2ccn(-c3ccc4c(c3)OCCO4)c(=O)c2=O)c1	3.0	3.1	x	0.4	9.4	-1.0	x
NS(=O)(=O)c1ccc(N/C=C\C(=O)c2ccc(F)cc2)cc1	1.0	-1.3	3.8	-2.3	2.1	3.9	x
C=CCn1c(N)c(C(=O)OCCC)c2nc3ccccc3nc21	-1.8	0.2	-6.9	-11.1	0.5	4.0	x
O=C(COc1ccc(Cl)cc1)Nc1ccc(NC(=O)c2ccco2)cc1	3.9	-2.8	x	26.7*	1.8	-4.7	-1.8
SMILES	LYPLA1 inh	Fam108B inh	RBBP9 inh	PAD4 inh	LYPLA2 inh	PME-1 inh	PAD4 confirm
COc1ccc(OC)c(NC(=O)CCC(=O)Nc2nnc(C(F)(F)F)s2)c1	0.0	-0.6	6.1	2.5	2.1	-11.2	x
COc1ccc(OC)c(-c2csc(NC(=O)CSc3ccc(Br)cc3)n2)c1	-17.3	16.9	-4.4	-1.1	-10.0	-0.8	x
COc1ccc(OC)c(Nc2cc3ccccc3c(=O)[nH]2)c1	-1.1	16.6	x	39.3*	3.3	6.0	-1.1
CC1(CCc2ccccc2)NC(=S)N(c2ccccc2)N1 (stereo not drawn)	-2.8	1.0	2.7	1.3	7.1	-5.0	x
Nc1c(S(=O)(=O)c2cccs2)c2nc3ccccc3nc2n1CCc1ccccc1	-8.3	2.3	-9.6	0.1	-3.7	6.7	x
Cc1ccc(NC(=O)Cn2cnc3sc(C(=O)NCCN(C)C)c(C)c3c2=O)cc1Cl	x	x	-8.1	x	x	x	x
COc1cc(NC(=O)c2cc(C)nc3ccccc23)cc(OC)c1OC	-2.0	1.3	-9.7	28.5*	0.6	3.8	4.6
COc1cc(C=O)ccc1OCc1ccncc1	-4.2	1.1	x	27.7*	0.5	-1.7	-6.3
Cc1cc2oc(=O)sc2cc1NS(=O)(=O)c1ccccc1	-2.0	1.5	x	20.2*	-5.0	-8.2	-4.5
CN(C)c1ccc(N/C=C/C(=O)c2ccc(F)cc2)cc1	-2.5	-3.0	10.5	31.2*	2.3	6.6	-2.3
CCOc1cccc(CNc2ccc(O)cc2)c1OCc1ccc(Cl)cc1	-1.2	16.7	3.5	-11.3	5.3	22.2	x
Cc1cc(C)c(C#N)c(Sc2ccccc2N)n1	5.6	-0.8	1.1	20.5*	6.1	1.7	52.0*
O=C(Nc1ccccc1)c1ccc(Nc2c([N+](=O)[O-])cc([N+](=O)[O-])c3ccccc23)cc1	-2.9	8.2	-11.8	2.1	-4.7	12.8	x
OC(CNCc1ccco1)Cn1c2ccc(Br)cc2c2cc(Br)ccc21 (stereo not drawn)	-0.1	-1.3	-8.8	-3.1	3.4	-2.1	x
CC(=O)N(c1ccc2oc(=O)sc2c1)S(=O)(=O)c1cccs1	1.2	3.0	2.1	12.4	2.9	-5.3	x
CCOc1cc(CNCc2ccncc2)cc(Br)c1OCc1ccc(F)cc1	-0.1	1.6	-3.6	-4.3	0.9	8.3	x
O=[N+]([O-])c1ccc(C2CC(c3ccccc3)=Nc3ccccc3S2)cc1 (stereo not drawn)	-1.0	4.3	0.6	22.3*	0.2	-1.8	3.0
Cc1nnc(SC(=O)N2c3ccccc3Sc3ccccc32)s1	-1.3	-11.8	-10.2	33.9*	-3.1	3.0	5.5
O=C(CSC1=NCCS1)NC(NC(=O)CSC1=NCCS1)c1ccccc1	5.0	2.8	-7.8	-1.8	2.3	-3.4	x
CC1=C(C#N)C(=O)OC(C)(C)C1	14.1	11.7	-4.3	47.5*	15.5	13.6	15.4*
CC[n+]1c(C)sc2cc(OC)ccc21	3.4	3.0	-22.6	17.1*	7.1	-7.6	12.6
CN(C)c1ccc(N/C=C/C(=O)c2ccco2)cc1	-5.3	0.2	3.7	23.4*	-1.3	0.6	-1.8
Cc1ccc(Cl)cc1N(CC(=O)NCc1ccccc1)S(C)(=O)=O	1.1	0.2	x	-2.2	5.2	1.4	x
CC(C)(C)C(=O)Nc1ccc(N2CCN(c3ccc(C(F)(F)F)cn3)CC2)nc1	0.2	1.6	4.1	-5.7	-1.3	-6.8	x
